Data on 13 compounds can be found in ChEMBL document CHEMBL3779764, “Identification and Structure-Activity Relationships of Diarylhydrazides as Novel Potent and Selective Human Enterovirus Inhibitors” (J Med Chem, 2016).

The structures appear in SMILES notation. The source made the active and inactive calls. The rule behind the calls is not given here.

In one data set the test system is Coxsackievirus B3. Put plainly: Antiviral activity against Human coxsackievirus B3 infected in african green monkey Vero cells after 24 to 36 hrs by MTS-based CPE reduction assay. The note with it: Enterovirus B. The format is functional, organism-based. A digest of the protocol:
(§1)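 Vero cells infected with the coxsackievirus B serotype in the presence of serial compound dilutions. CPE reduction read by MTS/PMS absorbance at 498 nm after 24-36 h at 37 °C. EC50 is the concentration giving 50% CPE inhibition. Mean ± standard deviation of at least three independent experiments.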

A further data set has as its system Coxsackievirus B2. Description: Antiviral activity against Human coxsackievirus B2 infected in african green monkey Vero cells after 24 to 36 hrs by MTS-based CPE reduction assay. Particulars: Enterovirus B. In kind it is functional, organism-based. A digest of the protocol: as §1
For the next data set, the system named is Coxsackievirus B5. Put plainly: Antiviral activity against Human coxsackievirus B5 infected in african green monkey Vero cells after 24 to 36 hrs by MTS-based CPE reduction assay. Particulars: Enterovirus B. The format is functional, organism-based. A digest of the protocol:
as §1

A further data set relates to Coxsackievirus B6. Description: Antiviral activity against Human coxsackievirus B6 infected in african green monkey Vero cells after 24 to 36 hrs by MTS-based CPE reduction assay. The note with it: Enterovirus B. In kind it is functional, organism-based. A digest of the protocol: as §1
The test system of data set [1] is Enterovirus A71. Put plainly: Antiviral activity against Human enterovirus 71 infected in monkey African green Vero cells by MTS-based CPE reduction assay. In kind it is functional, organism-based. Particulars: Enterovirus A, Vero; read-out: EC50. An outline of the steps: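 Vero cells (5 × 10^5) seeded, then given serial compound dilutions plus 100 TCID50 EV71. Incubated at 37 °C for 24-36 h until complete CPE in the virus-infected, compound-free control. Viability read by MTS/PMS at 498 nm. EC50 is the concentration inhibiting virus-induced CPE by 50%. At least three repeats.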

In data set [2] the test system is Enterovirus A71. Description: Antiviral activity against Enterovirus 71 infected in human RD cells after 24 to 36 hrs by MTS-based CPE reduction assay. The format is functional, organism-based. The note with it: Enterovirus A, RD; read-out: EC50. An outline of the steps: (§2)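 RD cells given serial compound dilutions with EV71. Incubated at 37 °C for 24-36 h until full CPE in the virus control. Viability read by MTS/PMS at 498 nm. EC50 is the concentration giving 50% inhibition of virus-induced CPE. At least three independent experiments.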

Another data set relates to Coxsackievirus B1. Description: Antiviral activity against Human coxsackievirus B1 infected in african green monkey Vero cells after 24 to 36 hrs by MTS-based CPE reduction assay. In kind it is functional, organism-based. The note with it: Enterovirus B. A digest of the protocol: as §1
For data set [3], the system named is RD. Description: Cytotoxicity against human RD cells assessed as reduction in cell viability after 24 to 36 hrs by MTS-based CPE reduction assay. In kind it is functional. An outline of the steps: (§3)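 Noninfected Vero or RD cells exposed to serial compound dilutions under the CPE-assay conditions (37 °C, 24-36 h). Viability measured by MTS/PMS absorbance at 498 nm. CC50 is the concentration causing 50% death of noninfected cells.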

Data set [4] is described as follows: Selectivity index, ratio of CC50 for human RD cells to EC50 for Enterovirus 71. The note with it: read-out: Ratio CC50/EC50. In kind it is toxicity, cell-based. A digest of the protocol:
(§4)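 Selectivity index is CC50/EC50, both taken from MTS-based CPE reduction assays in the same cell line (Vero or RD).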

A short description of data set [5]: Selectivity index, ratio of CC50 for african green monkey Vero cells to EC50 for Enterovirus 71. The format is toxicity, cell-based. The note with it: read-out: Ratio CC50/EC50. An outline of the steps:
as §4

The next data set concerns Coxsackievirus B4. Description: Antiviral activity against Human coxsackievirus B4 infected in african green monkey Vero cells by after 24 to 36 hrs MTS-based CPE reduction assay. Particulars: Enterovirus B. In kind it is functional, organism-based. An outline of the steps:
as §1

Data set [6] can be described thus: Cytotoxicity against african green monkey Vero cells assessed as reduction in cell viability after 24 to 36 hrs by MTS-based CPE reduction assay. Particulars: chlorocebus sabaeus. An outline of the steps: as §3
The test system of data set [7] is RD. Put plainly: Cytotoxicity against human RD cells infected with human enterovirus 71 measured during a single replication cycle. In kind it is cell-based.
For data set [8], the system named is RD. Description: Inhibition of human enterovirus 71 capsid assessed as reduction in viral replication at early stages infected in human RD cells at 0.05 ug/ml. The note with it: Enterovirus A71. In kind it is cell-based. An outline of the steps:
(§5)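 Time-of-addition test in RD cells infected with EV71 at MOI 0.01. Compound was added at set times relative to infection (0.05 or 20 µg/mL).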

In data set [9] the test system is Enterovirus A71. Description: Induction of stabilization of Human enterovirus 71 capsid protein assessed as increase in temperature for achieving equal staining of viral genome at 5 ug/ml by SYBR green fluorescent assay. A digest of the protocol: (§6)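 SYBR green I and II added at 3× with RNase inhibitor at 1 U/µL. Mixture heated 37–70 °C in 1 °C steps, 2 min each, then cooled to 36 °C for 2 min while fluorescence was read.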

The test system of data set [10] is Enterovirus A71. Put plainly: Antiviral activity against Human enterovirus 71 infected in human RD cells assessed as reduction in virus titer measured during single replication cycle by virus titer assay. The format is functional, organism-based. A digest of the protocol:
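RD cells (5 × 10^4 per well) cultured at 37 °C, 5% CO2. Next day, treated with compound at 0.00042-33.3 µg/mL in 10% FBS, 0.5% DMSO. After 2 h, infected with EV71 at MOI 1. Supernatants serially diluted 10^-1 to 10^-8 onto fresh cells. CPE scored at 72 hpi; TCID50 calculated by Reed-Muench.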

Data set [11] has as its system Enterovirus A71. Description: Antiviral activity against Human enterovirus 71 infected in human RD cells after 24 to 36 hrs. The note with it: Enterovirus A. In kind it is functional, organism-based. A digest of the protocol: as §2
In data set [12] the test system is Enterovirus A71. Put plainly: Induction of stabilization of Human enterovirus 71 capsid protein assessed as increase in temperature for achieving equal staining of viral genome at 50 ug/ml by SYBR green fluorescent assay. A digest of the protocol: as §6
Data set [13] concerns RD. Put plainly: Inhibition of human enterovirus 71 capsid assessed as reduction in viral replication at early stages infected in human RD cells at 20 ug/ml. The format is cell-based. Particulars: Enterovirus A71. A digest of the protocol: as §5

Turning to `CC(C)(C)c1ccc(C(=O)NNc2c(Br)cccc2Br)cc1`, the EC50 with Coxsackievirus B3 is 0.87 µM; in the data set on Coxsackievirus B2 it was 1.57 µM; in the data set on Coxsackievirus B5, 0.98 µM; in the data set with Coxsackievirus B6, 0.92 µM; with Enterovirus A71 [1], 0.08 µM; with Enterovirus A71 [2] it was 0.29 µM. Also, the figures for the EC50 in the data set with Coxsackievirus B1 and in the data set with Coxsackievirus B4 were 2.61 µM and 6.52 µM, respectively. Moreover, the CC50 (with RD [3]; in data set [6]) was greater than 188 µM in each case. Besides, the selectivity ratio is greater than 641 in data set [4] and greater than 2350 in data set [5].

Turning to `CN(C)c1ccc(C(=O)NNc2c(Br)cccc2Br)cc1`, the EC50 with Coxsackievirus B3 turned out to be 0.03 µM; with Coxsackievirus B2, 0.0005 µM; in the data set on Coxsackievirus B5, 0.06 µM; in the data set with Coxsackievirus B6, 0.02 µM; in the data set with Enterovirus A71 [1], 0.03 µM; in the data set with Enterovirus A71 [2] it was 0.07 µM. The EC50 in the data set on Coxsackievirus B1 stood at 0.005 µM; in the data set with Coxsackievirus B4, 0.34 µM. In addition, the CC50 (in the data set with RD [3]; in [6]) was greater than 194 µM in each case. Moreover, the selectivity ratio in [4] was greater than 2930; in data set [5], greater than 6460.

On to `CC(C)S(=O)(=O)n1c(N)nc2ccc(/C(=N/O)c3ccccc3)cc21` [ENVIROXIME], for which the EC50 in the data set with Coxsackievirus B3 worked out at 2.48 µM; in the data set on Coxsackievirus B2 it was 0.15 µM; in the data set on Coxsackievirus B5, 0.12 µM; in the data set on Coxsackievirus B6, 0.1 µM; in the data set on Enterovirus A71 [1], 0.15 µM; with Enterovirus A71 [2], 0.24 µM. In addition, the EC50 was 0.75 µM with Coxsackievirus B1 and greater than 186 µM in the data set on Coxsackievirus B4. Further, the CC50 (in the data set with RD [3]; in [6]) was greater than 223 µM in each case. In addition, the figures for the selectivity ratio in data set [4] and in data set [5] were greater than 950 and greater than 1490, respectively.

For `Cc1cccc(C)c1NNC(=O)c1ccc(C(C)(C)C)cc1`, the EC50 stood at 0.09 µM in the data set with Coxsackievirus B3; 0.0016 µM in the data set on Coxsackievirus B2; 3.19 µM in the data set with Coxsackievirus B5; 0.56 µM in the data set with Coxsackievirus B6; 0.17 µM with Enterovirus A71 [1]; 0.42 µM in the data set on Enterovirus A71 [2]. The EC50 is 0.0016 µM with Coxsackievirus B1 and 5.62 µM in the data set on Coxsackievirus B4. Further, the values for the CC50 (in the data set on RD [3]; in data set [6]) were 188 µM and 166 µM, respectively. Further, the selectivity ratio in [4] was found to be 454; in [5], 978.

Regarding `CN(C)c1ccc(C(=O)NNc2c(Cl)cccc2Cl)cc1`, the EC50 in the data set with Coxsackievirus B3 turned out to be 0.95 µM; in the data set with Coxsackievirus B2, 0.0009 µM; with Coxsackievirus B5, 2.27 µM; in the data set on Coxsackievirus B6, 0.94 µM; with Enterovirus A71 [1] it was 0.02 µM; in the data set on Enterovirus A71 [2], 0.03 µM. Besides, the EC50 came out at 0.0013 µM in the data set on Coxsackievirus B1 and 2.57 µM in the data set on Coxsackievirus B4. Also, the Activity result with RD [7] was “Non-toxic”. Besides, in the data set on RD [8], the inhibition result is “Active”. Besides, the CC50 (with RD [3]; in data set [6]) was greater than 247 µM throughout. Moreover, the selectivity ratio in [4] is greater than 8230; in data set [5], greater than 12300. The result in the data set on Enterovirus A71 [9] and in the data set on Enterovirus A71 [10] was Active.

With `O=C(c1cccs1)N(Cc1ccc(Br)cc1)c1ccc(F)cc1`, a half-maximal effect in the data set with Enterovirus A71 [11] (EC50) was put at 1.42 µM.

On to `COc1ccc(C(=O)NNc2c(C)cccc2C)cc1`, for which the EC50 in the data set on Enterovirus A71 [1] stood at 12.3 µM; in the data set with Enterovirus A71 [2], 29 µM. Moreover, the CC50 (in the data set with RD [3]; in data set [6]) was greater than 296 µM each time. Also, the results for the selectivity ratio in data set [4] and in data set [5] were greater than 10.2 and greater than 24, respectively.

In the case of `CCc1ccc(C(=O)NNc2c(C)cccc2Cl)cc1`, the EC50 was determined as 6.37 µM with Enterovirus A71 [1] and 10.5 µM in the data set with Enterovirus A71 [2]. For the same compound, the CC50 in the data set with RD [3] turned out to be 105 µM; in data set [6], 81.7 µM. In addition, the selectivity ratio in data set [4] was determined as 10; in [5], 12.8.

As for `Cc1cc(CCCCCCCOc2ccc(C3=NCCO3)cc2)on1` [DISOXARIL], in the data set on Enterovirus A71 [12], the result was Active. The inhibition result in the data set with RD [13] was “Active”. Besides, the EC50 with Enterovirus A71 [1] stood at 19.5 µM; in the data set on Enterovirus A71 [2], 15.3 µM. In addition, the CC50 with RD [3] was found to be 167 µM; in [6], 148 µM. Also, the selectivity ratio in [4] turned out to be 10.9; in data set [5], 7.6.

`Cc1cccc(Cl)c1NNC(=O)c1ccc(C(C)(C)C)cc1`: the EC50 with Enterovirus A71 [1] came to 0.79 µM; in the data set with Enterovirus A71 [2], 0.97 µM. Besides, the values for the CC50 (in the data set on RD [3]; in data set [6]) were 63.2 µM and 49.2 µM, respectively. For the same compound, the selectivity ratio in data set [4] stood at 65.1; in [5] it was 62.3.

For `COc1cccc(OC)c1NNC(=O)c1ccc(C(C)(C)C)cc1`, the results for the EC50 in the data set on Enterovirus A71 [1] and in the data set with Enterovirus A71 [2] were 10.4 µM and 27.4 µM, respectively. In addition, the CC50 (in the data set on RD [3]; in data set [6]) was greater than 244 µM throughout. The selectivity ratio is greater than 8.9 in data set [4] and greater than 23.4 in data set [5].

For `Cc1ccc(C(=O)NNc2c(Br)cccc2Br)cc1`, the values for the EC50 with Enterovirus A71 [1] and in the data set on Enterovirus A71 [2] were 10.8 µM and 24.7 µM, respectively. Besides, the CC50 in the data set on RD [3] was determined as 163 µM; in [6], 146 µM. For the same compound, the values for the selectivity ratio in data set [4] and in data set [5] were 6.6 and 13.5, respectively.

Regarding `CC(C)(C)c1ccc(C(=O)NNc2c(F)cccc2F)cc1`, the EC50 in the data set on Enterovirus A71 [1] stood at 2.19 µM; in the data set on Enterovirus A71 [2], 4.27 µM. The CC50 in the data set with RD [3] stood at 184 µM; in [6], 150 µM. Further, the selectivity ratio is 43 in [4] and 68.4 in data set [5].
